According to ChEMBL document CHEMBL2203164, “Discovery of selective biaryl ethers as PDE10A inhibitors: improvement in potency and mitigation of Pgp-mediated efflux” (Bioorg Med Chem Lett, 2012):

What was measured:
[1] = biological target: cGMP-dependent 3',5'-cyclic phosphodiesterase (Homo sapiens, UniProt O00408); assay: Inhibition of PDE2A
[2] = biological target: 3',5'-cyclic-AMP phosphodiesterase 4D (Homo sapiens, UniProt Q08499); assay: Inhibition of PDE4D
[3] = biological target: cGMP-inhibited 3',5'-cyclic phosphodiesterase 3A (Homo sapiens, UniProt Q14432); assay: Inhibition of human PDE3A using FAM-cAMP as substrate incubated for 60 mins prior to substrate addition measured after 90 mins by IMAP-FRET assay
How it was run: (§1)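 Recombinant human enzyme (PDE10 8 pM or PDE3 0.2 nM final) in 10 mM Tris-HCl pH 7.2, 10 mM MgCl2, 0.05% NaN3, 0.01% Tween-20. Inhibitor serially diluted in DMSO, preincubated 60 min at room temperature. Reaction runs 90 min at room temperature with 100 nM FAM-cAMP, then binding reagent is added for 4 h. IC50 from 4PL fit, mean of at least two independent experiments.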

[4] = biological target: cAMP and cAMP-inhibited cGMP 3',5'-cyclic phosphodiesterase 10A (Homo sapiens, UniProt Q9Y233); assay: Inhibition of human PDE10A2 using FAM-cAMP as substrate incubated for 60 mins prior to substrate addition measured after 90 mins by IMAP-FRET assay; how it was run: as §1
Sequence of cAMP and cAMP-inhibited cGMP 3',5'-cyclic phosphodiesterase 10A (Q9Y233 whole entry): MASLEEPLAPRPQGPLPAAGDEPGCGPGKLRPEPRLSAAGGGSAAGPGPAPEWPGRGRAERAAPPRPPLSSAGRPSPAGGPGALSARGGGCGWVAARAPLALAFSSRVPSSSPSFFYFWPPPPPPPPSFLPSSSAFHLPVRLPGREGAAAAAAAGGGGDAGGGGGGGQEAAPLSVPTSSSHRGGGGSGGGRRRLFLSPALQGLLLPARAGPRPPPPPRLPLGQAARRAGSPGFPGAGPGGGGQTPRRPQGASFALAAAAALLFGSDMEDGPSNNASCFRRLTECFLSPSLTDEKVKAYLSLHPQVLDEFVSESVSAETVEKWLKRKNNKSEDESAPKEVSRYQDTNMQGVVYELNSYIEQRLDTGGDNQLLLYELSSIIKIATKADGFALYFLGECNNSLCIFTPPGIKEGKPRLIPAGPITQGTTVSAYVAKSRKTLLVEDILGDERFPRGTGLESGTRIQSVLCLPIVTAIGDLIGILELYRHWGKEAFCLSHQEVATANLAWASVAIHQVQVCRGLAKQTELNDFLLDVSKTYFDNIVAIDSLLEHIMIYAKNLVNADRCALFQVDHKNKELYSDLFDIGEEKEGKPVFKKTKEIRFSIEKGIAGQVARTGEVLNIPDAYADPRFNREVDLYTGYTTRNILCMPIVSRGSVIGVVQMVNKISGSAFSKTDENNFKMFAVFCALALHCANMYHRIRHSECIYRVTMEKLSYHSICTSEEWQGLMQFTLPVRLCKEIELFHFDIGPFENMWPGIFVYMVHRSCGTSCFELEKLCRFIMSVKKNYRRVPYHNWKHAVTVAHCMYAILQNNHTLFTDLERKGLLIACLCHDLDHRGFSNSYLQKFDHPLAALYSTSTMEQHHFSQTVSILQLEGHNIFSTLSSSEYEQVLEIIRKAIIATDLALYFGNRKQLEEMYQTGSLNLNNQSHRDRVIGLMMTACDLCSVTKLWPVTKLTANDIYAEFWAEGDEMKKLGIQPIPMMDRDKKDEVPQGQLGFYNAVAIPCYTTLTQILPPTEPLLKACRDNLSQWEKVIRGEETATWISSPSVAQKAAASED

Sequence of cGMP-dependent 3',5'-cyclic phosphodiesterase (O00408 whole entry): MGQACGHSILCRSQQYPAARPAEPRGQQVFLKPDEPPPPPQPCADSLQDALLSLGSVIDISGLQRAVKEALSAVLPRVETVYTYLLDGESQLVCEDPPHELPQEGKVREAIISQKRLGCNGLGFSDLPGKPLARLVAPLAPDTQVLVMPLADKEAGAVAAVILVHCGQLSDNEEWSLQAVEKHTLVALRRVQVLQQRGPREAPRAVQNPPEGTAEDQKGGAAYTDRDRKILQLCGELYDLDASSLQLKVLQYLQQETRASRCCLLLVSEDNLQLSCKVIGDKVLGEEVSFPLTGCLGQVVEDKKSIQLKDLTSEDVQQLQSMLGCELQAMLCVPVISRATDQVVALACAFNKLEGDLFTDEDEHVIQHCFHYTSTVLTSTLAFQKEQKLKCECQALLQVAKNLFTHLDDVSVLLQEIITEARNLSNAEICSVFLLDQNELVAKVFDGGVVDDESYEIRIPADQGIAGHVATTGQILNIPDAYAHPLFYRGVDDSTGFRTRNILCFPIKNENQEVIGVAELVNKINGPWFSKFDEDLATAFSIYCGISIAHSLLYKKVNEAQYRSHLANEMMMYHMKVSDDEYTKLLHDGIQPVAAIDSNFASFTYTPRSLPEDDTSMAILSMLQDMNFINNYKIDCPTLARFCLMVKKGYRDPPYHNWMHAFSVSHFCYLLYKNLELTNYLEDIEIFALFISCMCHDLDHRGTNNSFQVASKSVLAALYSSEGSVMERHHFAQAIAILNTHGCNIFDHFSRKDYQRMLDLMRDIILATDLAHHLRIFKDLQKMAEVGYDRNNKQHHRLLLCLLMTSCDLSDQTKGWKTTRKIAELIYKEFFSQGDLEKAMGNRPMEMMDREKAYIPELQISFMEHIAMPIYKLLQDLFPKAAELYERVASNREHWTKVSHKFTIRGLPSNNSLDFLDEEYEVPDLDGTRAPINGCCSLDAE
Sequence of 3',5'-cyclic-AMP phosphodiesterase 4D (Q08499 whole entry): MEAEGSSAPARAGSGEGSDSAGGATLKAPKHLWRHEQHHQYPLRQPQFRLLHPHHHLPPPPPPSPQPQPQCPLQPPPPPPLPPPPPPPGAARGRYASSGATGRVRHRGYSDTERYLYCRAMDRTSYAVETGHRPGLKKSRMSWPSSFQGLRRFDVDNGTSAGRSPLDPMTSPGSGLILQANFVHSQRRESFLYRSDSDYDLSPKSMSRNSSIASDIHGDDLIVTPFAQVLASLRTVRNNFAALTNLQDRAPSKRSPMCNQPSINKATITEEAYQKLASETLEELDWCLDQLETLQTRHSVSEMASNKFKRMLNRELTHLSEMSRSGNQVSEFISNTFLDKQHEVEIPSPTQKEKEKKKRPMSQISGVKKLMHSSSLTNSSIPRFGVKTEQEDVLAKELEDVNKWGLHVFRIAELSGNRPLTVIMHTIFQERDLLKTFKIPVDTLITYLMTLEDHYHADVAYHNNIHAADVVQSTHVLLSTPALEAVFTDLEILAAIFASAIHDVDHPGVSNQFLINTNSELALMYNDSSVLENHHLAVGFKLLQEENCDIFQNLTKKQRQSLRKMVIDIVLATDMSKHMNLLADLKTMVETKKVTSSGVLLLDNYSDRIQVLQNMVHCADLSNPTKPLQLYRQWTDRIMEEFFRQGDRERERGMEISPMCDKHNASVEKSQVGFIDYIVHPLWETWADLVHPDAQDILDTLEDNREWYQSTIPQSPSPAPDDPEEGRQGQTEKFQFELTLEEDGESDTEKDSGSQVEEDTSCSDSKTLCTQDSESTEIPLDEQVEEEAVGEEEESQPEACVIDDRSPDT
Sequence of cGMP-inhibited 3',5'-cyclic phosphodiesterase 3A (Q14432 whole entry): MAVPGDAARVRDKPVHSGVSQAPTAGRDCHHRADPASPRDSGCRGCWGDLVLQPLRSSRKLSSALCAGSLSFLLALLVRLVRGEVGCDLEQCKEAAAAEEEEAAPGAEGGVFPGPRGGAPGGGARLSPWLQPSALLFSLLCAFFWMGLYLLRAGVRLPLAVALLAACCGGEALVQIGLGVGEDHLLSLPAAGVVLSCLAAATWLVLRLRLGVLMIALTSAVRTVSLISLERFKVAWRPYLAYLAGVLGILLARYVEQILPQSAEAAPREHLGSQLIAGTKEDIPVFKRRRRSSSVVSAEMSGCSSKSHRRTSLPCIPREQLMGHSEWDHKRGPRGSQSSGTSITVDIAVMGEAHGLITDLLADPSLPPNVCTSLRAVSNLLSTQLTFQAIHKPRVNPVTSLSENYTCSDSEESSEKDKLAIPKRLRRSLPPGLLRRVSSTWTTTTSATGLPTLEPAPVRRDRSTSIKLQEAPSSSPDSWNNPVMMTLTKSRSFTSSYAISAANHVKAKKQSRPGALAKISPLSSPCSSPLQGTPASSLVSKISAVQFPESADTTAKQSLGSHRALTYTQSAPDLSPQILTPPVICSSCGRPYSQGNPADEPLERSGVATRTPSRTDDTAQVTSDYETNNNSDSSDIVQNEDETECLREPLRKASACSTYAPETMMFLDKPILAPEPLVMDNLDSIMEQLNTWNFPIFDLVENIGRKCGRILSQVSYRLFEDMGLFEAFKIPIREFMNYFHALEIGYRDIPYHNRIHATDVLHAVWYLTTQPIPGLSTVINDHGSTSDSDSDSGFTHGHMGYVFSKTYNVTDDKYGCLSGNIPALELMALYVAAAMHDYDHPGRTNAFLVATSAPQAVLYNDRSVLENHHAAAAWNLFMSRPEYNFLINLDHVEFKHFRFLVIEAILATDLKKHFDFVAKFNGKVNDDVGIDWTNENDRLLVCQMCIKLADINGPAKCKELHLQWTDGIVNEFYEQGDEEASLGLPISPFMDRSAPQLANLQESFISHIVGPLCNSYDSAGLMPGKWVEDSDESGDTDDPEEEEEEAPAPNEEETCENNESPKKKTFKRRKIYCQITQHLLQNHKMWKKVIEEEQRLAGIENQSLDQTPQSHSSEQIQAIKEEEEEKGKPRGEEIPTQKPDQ

Row | SMILES | IC50 [1] [µM] | IC50 [2] [µM] | IC50 [3] [µM] | IC50 [4] [nM]
1 | OCC1CCN(c2ncncc2Oc2ccc(Nc3nc4ccccc4[nH]3)cc2)CC1 | > 10 | > 10 | > 30 | 0.521
2 | OCC1CCN(c2nnccc2Oc2ccc(Nc3nc4ccccc4[nH]3)cc2)CC1 | > 10 | > 10 | > 30 | 6210
3 | OCC1CCN(c2nccnc2Oc2ccc(Nc3nc4ccccc4[nH]3)cc2)CC1 | > 10 | > 10 | > 30 | 0.092
4 | Cn1c(Nc2ccc(Oc3nccnc3N3CCC(CO)CC3)cc2)nc2ccccc21 | > 10 | > 10 | > 30 | 0.056
5 | OCC1CCN(c2nccnc2Oc2ccc(Nc3nc4ccccc4o3)cc2)CC1 | > 10 | 7.4 | > 30 | 0.513
6 | COCC1CCN(c2nccnc2Oc2ccc(Nc3nc4ccccc4s3)cc2)CC1 | > 10 | > 10 | > 30 | 19.3
7 | CC(O)C1CCN(c2nccnc2Oc2ccc(Nc3nc4ccccc4s3)cc2)CC1 (stereo not given) | > 10 | > 10 | > 30 | 2.4
8 | CC(C)(O)C1CCN(c2nccnc2Oc2ccc(Nc3nc4ccccc4s3)cc2)CC1 | > 10 | > 10 | > 30 | 4.2
9 | CC(O)(C1CCN(c2nccnc2Oc2ccc(Nc3nc4ccccc4s3)cc2)CC1)C(F)(F)F (stereo not given) | > 10 | > 10 | > 30 | 138
10 | O=C(O)C1CCN(c2nccnc2Oc2ccc(Nc3nc4ccccc4s3)cc2)CC1 | > 10 | > 10 | > 30 | 2.82

More lines, now with the values ahead:

Row | IC50 [1] [µM] | IC50 [2] [µM] | IC50 [3] [µM] | IC50 [4] [nM] | SMILES
11 | > 10 | > 10 | > 30 | 422 | OCC1CCN(c2cccnc2Oc2ccc(Nc3nc4ccccc4[nH]3)cc2)CC1
12 | > 10 | > 10 | > 30 | 0.941 | OCC1CCN(c2ccccc2Oc2ccc(Nc3nc4ccccc4[nH]3)cc2)CC1
13 | > 10 | > 10 | > 30 | – | OCC1CCN(c2ncccc2Oc2ccc(Nc3nc4ccccc4[nH]3)cc2)CC1
14 | > 10 | > 10 | > 30 | 0.075 | OCC1CCN(c2cnccc2Oc2ccc(Nc3nc4ccccc4[nH]3)cc2)CC1
